From PMC4711262 (Journal of thrombosis and haemostasis : JTH, 2011)
Residues, ends and D or L forms follow the SMILES beside them. *: point of attachment. AMC = Cc1cc(=O)oc2cc(N*)ccc12; Cbz = O=C(OCc1ccccc1)*

Columns and labels:
[1] = target: T1, POP (Homo sapiens, UniProt P48147); conditions: cited from earlier work
T1 sequence (P48147 1-710): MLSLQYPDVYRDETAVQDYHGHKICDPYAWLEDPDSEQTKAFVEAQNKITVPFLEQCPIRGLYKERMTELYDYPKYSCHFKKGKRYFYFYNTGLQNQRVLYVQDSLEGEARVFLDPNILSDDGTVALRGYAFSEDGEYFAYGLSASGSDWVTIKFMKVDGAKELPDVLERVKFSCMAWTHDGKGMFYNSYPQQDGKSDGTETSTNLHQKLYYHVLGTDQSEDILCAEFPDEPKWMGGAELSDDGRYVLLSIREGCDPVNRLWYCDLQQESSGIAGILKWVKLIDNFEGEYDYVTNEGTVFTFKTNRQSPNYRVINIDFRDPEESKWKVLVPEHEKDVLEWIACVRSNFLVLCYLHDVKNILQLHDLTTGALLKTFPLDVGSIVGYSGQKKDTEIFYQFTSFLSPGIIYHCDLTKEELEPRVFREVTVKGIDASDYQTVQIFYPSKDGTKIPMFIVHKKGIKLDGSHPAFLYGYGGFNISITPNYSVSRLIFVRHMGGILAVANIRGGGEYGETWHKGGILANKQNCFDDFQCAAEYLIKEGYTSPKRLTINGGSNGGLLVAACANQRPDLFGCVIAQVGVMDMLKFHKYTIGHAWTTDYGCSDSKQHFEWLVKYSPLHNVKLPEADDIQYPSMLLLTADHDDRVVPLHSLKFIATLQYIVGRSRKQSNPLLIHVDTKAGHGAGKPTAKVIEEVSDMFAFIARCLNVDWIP

[2] = target: T2, DPPIV (Homo sapiens, UniProt P27487); conditions: cited from earlier work
T2 sequence (P27487 whole entry, species assumed): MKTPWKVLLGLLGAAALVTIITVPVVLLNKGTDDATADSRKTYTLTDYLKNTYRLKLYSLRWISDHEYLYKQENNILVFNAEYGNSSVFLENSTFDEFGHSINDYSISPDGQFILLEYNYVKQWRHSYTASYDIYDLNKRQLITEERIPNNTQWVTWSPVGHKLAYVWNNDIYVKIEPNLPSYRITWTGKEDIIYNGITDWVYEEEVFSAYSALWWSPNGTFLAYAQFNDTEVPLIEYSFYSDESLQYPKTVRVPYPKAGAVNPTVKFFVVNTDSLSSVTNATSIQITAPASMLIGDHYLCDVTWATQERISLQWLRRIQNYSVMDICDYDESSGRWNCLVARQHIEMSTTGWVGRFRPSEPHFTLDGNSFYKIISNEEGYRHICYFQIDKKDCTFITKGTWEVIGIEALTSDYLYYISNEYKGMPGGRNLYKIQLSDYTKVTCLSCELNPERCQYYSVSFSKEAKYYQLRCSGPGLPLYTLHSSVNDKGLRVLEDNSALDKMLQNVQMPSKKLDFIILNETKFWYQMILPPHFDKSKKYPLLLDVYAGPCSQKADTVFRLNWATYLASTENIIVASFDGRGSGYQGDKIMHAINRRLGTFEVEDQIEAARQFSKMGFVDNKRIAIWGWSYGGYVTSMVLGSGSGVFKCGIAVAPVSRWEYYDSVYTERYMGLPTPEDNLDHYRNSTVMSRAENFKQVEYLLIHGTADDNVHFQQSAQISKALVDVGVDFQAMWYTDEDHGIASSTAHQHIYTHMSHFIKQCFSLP

[3] = target: T2, DPPIV; assay: Enzyme assay with fluorogenic substrate, DPPIV; assay type: biochemical
[4] = target: T1, POP; assay: Enzyme assay with fluorogenic substrate, POP; assay type: biochemical; conditions: 100 nM inhibitor; in buffer
[5] = tested on: APCE and POP; assay type: biochemical, human; conditions: non-POP-supplemented plasma; 10 μM inhibitor; 100 μM substrate
How it was run: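 Pooled plasma from four donors, with or without 0.05 μg added POP, was assayed with 10 μM inhibitor or no inhibitor. Cleavage was compared with uninhibited plasma. Values are mean ± SD of three experiments.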

[6] = target: T3, APCE/FAP (Homo sapiens, UniProt Q12884); assay: Enzyme assay with fluorogenic substrate, APCE/FAP; assay type: biochemical; conditions: 10 μM inhibitor
T3 sequence (Q12884 24-760 limits assumed): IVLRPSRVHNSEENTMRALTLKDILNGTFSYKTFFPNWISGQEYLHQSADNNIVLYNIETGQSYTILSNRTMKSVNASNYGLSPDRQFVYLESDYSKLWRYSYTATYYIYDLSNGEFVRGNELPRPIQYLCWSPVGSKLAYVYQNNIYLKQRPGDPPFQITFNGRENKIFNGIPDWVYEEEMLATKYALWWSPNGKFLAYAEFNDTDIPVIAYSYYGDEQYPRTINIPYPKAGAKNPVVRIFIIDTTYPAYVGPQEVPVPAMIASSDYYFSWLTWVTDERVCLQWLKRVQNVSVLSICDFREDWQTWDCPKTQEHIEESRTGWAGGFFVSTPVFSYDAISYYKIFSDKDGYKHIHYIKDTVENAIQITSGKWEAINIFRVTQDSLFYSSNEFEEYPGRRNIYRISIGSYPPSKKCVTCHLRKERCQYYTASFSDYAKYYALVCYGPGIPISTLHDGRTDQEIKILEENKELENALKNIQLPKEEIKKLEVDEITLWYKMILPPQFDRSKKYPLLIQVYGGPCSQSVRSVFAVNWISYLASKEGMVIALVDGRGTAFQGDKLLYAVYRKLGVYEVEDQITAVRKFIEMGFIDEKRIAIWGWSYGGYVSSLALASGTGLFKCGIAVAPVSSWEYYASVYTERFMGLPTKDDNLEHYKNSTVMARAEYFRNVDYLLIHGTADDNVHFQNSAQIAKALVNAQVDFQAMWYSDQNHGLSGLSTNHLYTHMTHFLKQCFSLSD

[7] = pH 7.8; cited from earlier work

Cc1cc(=O)oc2cc(NC(=O)[C@@H]3CCCN3C(=O)CN)ccc12 [GP-AMC] (H-Gly-Pro-{AMC})
cleavage by POP [1]: not cleaved

Cc1cc(=O)oc2cc(NC(=O)[C@@H]3CCCN3C(=O)CNC(=O)OCc3ccccc3)ccc12 [Z-GP-AMC, benzyloxycarbonyl (Z)-GP-AMC] (Cbz-Gly-Pro-{AMC})
cleavage by DPPIV [2]: not cleaved

acetyl-KLR-L-boroPro
inhibitory activity towards DPPIV ([3]; 10 μM inhibitor): no inhibitory activity | inhibition of POP [4]: total inhibition | inhibition of MEPLGRQLTSGP-AMC cleavage in plasma [5]: not inhibited | inhibitory activity towards APCE/FAP [6]: no inhibitory activity

CC(=O)N[C@@H](CCCNC(=N)N)C(=O)NCC(=O)NCC(=O)N1CCC[C@H]1B(O)O [Inhibitor no. 2, Ac-Arg-Gly-Gly-L-boroPro]
DPPIV selectivity ([3]; Ki(app) (DPPIV)/Ki(app) (APCE/FAP)): 19

CC(C)[C@H](N)C(=O)N1CCC[C@H]1B(O)O [Val-boroPro]
stability of inhibitory activity in aqueous media [7]: rapidly loses inhibitory activity
